In one experiment the test system is MCF7. Kind of experiment: Antiproliferative activity against human MCF7 cells assessed as cell viability incubated for 96 hrs by MTT assay. It is filed as functional, cell-based. The settings on record: MCF7, 96 h. In outline:
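Adherent cells (2000/well) attached overnight, then exposed to compounds at 0.14–100 µM for 96 h in DMEM with 10% FBS. MTT at 0.5 mg/mL for 4 h in the dark, formazan dissolved in DMSO, absorbance at 570 nm. Compounds were freshly prepared in DMSO, with DMSO below 1%.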
On the technique in general: Tetrazolium assays rely on reduction of a dye to a coloured formazan, in cell work by metabolically active cells.

Experiment [1] in a line: Selectivity index, ratio of IC50 for antiproliferative activity against tetracycline-treated human P493-6 cells expressing MYC assessed as inhibition of cell proliferation to IC50 for antiproliferative activity against human P493-6 cells expressing MYC assessed as inhibition of cell proliferation. Type of experiment: functional. The essentials:
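MYC-off P493-6 cells obtained by 72 h pretreatment with 0.1 µg/mL tetracycline and compared with untreated MYC-high cells. Cells seeded at 3000 per 100 uL, held overnight at 37 °C, then treated at 0.14–100 uM final for 96 h. Viability read by CellTiter-Glo luminescence. IC50 values determined in both states and compared as a selectivity index.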

The target of experiment [2] is Myc proto-oncogene protein (Homo sapiens) (UniProt P01106). Briefly: Binding affinity to MYC in human P493-6 cells assessed as induction of destabilization at 10 to 50 uM measured for 2 hr by CETSA analysis. Type of experiment: cell-based. The settings on record: DESTABILISER, dose 10-50 µM.
Myc proto-oncogene protein (Homo sapiens), sequence (P01106 whole entry): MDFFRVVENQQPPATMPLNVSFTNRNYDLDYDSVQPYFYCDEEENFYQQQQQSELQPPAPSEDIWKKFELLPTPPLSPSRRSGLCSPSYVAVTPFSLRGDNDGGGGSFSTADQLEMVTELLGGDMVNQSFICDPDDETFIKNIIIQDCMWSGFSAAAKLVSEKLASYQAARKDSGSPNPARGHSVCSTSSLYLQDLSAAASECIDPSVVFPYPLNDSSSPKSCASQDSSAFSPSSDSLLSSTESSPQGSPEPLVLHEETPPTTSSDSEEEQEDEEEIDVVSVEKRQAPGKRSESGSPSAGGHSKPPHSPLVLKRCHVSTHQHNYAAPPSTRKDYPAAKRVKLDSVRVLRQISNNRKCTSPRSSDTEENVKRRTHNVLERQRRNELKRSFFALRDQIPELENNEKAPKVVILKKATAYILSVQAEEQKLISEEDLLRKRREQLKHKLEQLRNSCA
In experiment [3] the target is T1, c-Myc/c-Max (Homo sapiens) (UniProt P01106+P61244). Kind of experiment: Disruption of MYC-MAX interaction in human MDA-MB-468 cells at 25 uM incubated for 3 to 12 hrs by Western blot analysis. It is filed as cell-based. The settings on record: time 3-12 hrs. In outline: (§1)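 Cells were given 25 µM or DMSO for 0, 3, 5 and 12 h. Cytoplasmic and nuclear lysate fractions were pooled. 2 mg protein was immunoprecipitated with MYC antibody overnight, then protein A/G beads for 4 h at 4 °C. Bound MAX was detected by western blot and quantified relative to MYC; MAX input was also measured.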
T1 sequence (P01106 whole entry): as above
T1 sequence (P61244 2-160 partner limits assumed): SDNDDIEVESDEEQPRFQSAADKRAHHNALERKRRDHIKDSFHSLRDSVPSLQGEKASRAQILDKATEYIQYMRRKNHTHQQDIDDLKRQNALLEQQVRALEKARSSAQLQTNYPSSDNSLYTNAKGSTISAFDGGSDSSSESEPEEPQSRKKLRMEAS
A general note: Immunoblotting shows a protein as a band on a membrane.

Experiment [4] deals with T1, c-Myc/c-Max (Homo sapiens). Briefly: Disruption of MYC-MAX heterodimerization in human P493-6 cells incubated for 12 hrs. Type of experiment: cell-based. The essentials: as §1
Experiment [5] deals with T1, c-Myc/c-Max (Homo sapiens). Briefly: Disruption of MYC-MAX interaction in human MDA-MB-468 cells assessed as reduction in myc level at 25 uM. It is filed as cell-based.
Experiment [6] has as its system MDA-MB-468. Briefly: Downregulation of MYC level in human MDA-MB-468 cells incubated for 24 hrs by Western blot analysis. It is filed as functional, cell-based. The settings on record: dose <= 50.0 µM. The essentials:
(§2)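 Cells (300,000/well) were plated 24 h, then exposed to graded concentrations or DMSO for 24 h. Laemmli lysates were run on 4–20% SDS-PAGE and immunoblotted for MYC. Levels were normalized to actin. Mean ± SD, n = 2, one-way ANOVA with Dunnett.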

Experiment [7] relates to P493-6. Kind of experiment: Downregulation of MYC level in human P493-6 cells incubated for 24 hrs by Western blot analysis. Type of experiment: functional, cell-based. The settings on record: dose <= 50.0 µM. In outline: as §2
For experiment [8], the system named is P493-6. Kind of experiment: Downregulation of MYC level in human P493-6 cells measured at 20 to 60 mins by Western blot analysis. Type of experiment: functional, cell-based. The settings on record: time 20-60 min. In outline:
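Cells were pretreated with 25 µM or DMSO for 3 h, then given 50 µg/mL cycloheximide for the indicated times. MYC was measured by western blot, and half-life came from a one-phase exponential decay fit.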

Experiment [9] relates to MDA-MB-468. Kind of experiment: Downregulation of MYC level in human MDA-MB-468 cells at 50 uM incubated for 24 hrs in presence of MG132 by Western blot analysis. The following applies: in the assay text read “Stabilization of MYC protein level” for “Downregulation of MYC level”. It is filed as functional, cell-based. The essentials: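 MDA-MB-468 cells were pretreated with 30 µM MG132 for 1 h, then exposed to graded concentrations or DMSO for 24 h. MYC was read by western blot.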

The test system of experiment [10] is MDA-MB-468. Kind of experiment: Downregulation of CDC25A mRNA expression in human MDA-MB-468 cells at 25 uM incubated for 12 hrs by qRT-PCR analysis. It is filed as functional, cell-based. In outline:
(§3)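 Cells (500,000/well) were cultured with or without 25 µM for the indicated time. Total RNA was extracted with TRIzol and reverse-transcribed. qPCR used SYBR green with target-gene primers, reported as ΔΔCT.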
A general note: Quantitative PCR measures a nucleic acid by following its amplification.

The test system of experiment [11] is MDA-MB-468. Briefly: Downregulation of SKP2 mRNA expression in human MDA-MB-468 cells at 25 uM incubated for 12 hrs by qRT-PCR analysis. It is filed as functional, cell-based. The essentials: as §3
The test system of experiment [12] is P493-6. Briefly: Downregulation of CCNA2 mRNA expression in human P493-6 cells at 25 uM incubated for 12 hrs by qRT-PCR analysis. Type of experiment: functional, cell-based. The essentials:
as §3

Experiment [13] relates to P493-6. Kind of experiment: Downregulation of CDK1 mRNA expression in human P493-6 cells at 25 uM incubated for 12 hrs by qRT-PCR analysis. Type of experiment: functional, cell-based. In outline:
as §3

Experiment [14] relates to P493-6. Briefly: Downregulation of SKP2 mRNA expression in human P493-6 cells at 25 uM incubated for 12 hrs by qRT-PCR analysis. Type of experiment: functional, cell-based. In outline: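 P493-6 cells seeded at 500,000 per well and cultured with or without 25 uM compound for the indicated time. Total RNA extracted with TRIzol. Reverse transcription at 25 °C for 10 min, 37 °C for 120 min, then 85 °C for 5 min. SYBR green qPCR used primers for MYC target genes. Relative mRNA expressed as ΔΔCT.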

Experiment [15] deals with MDA-MB-468. Kind of experiment: Downregulation of CDK2 mRNA expression in human MDA-MB-468 cells at 25 uM incubated at 48 hrs by qRT-PCR analysis. Type of experiment: functional, cell-based. In outline:
as §3

The subject of experiment [16] is MDA-MB-468. Kind of experiment: Downregulation of CDC25A mRNA expression in human MDA-MB-468 cells at 25 uM incubated at 48 hrs by qRT-PCR analysis. It is filed as functional, cell-based. The essentials:
as §3

A short description of experiment [17]: Induction of apoptosis in human P493-6 cells assessed as late apoptotic cells at 25 uM incubated for 24 hrs by Annexin V/PI staining based flow cytometry analysis (reference value: 6.52 %). Type of experiment: functional.
Experiment [18] can be described thus: Induction of apoptosis in human P493-6 cells assessed as necrotic cells at 25 uM incubated for 24 hrs by Annexin V/PI staining based flow cytometry analysis (reference value: 0.11 %). It is filed as functional.
Experiment [19] in a line: Induction of apoptosis in human P493-6 cells assessed as viable cells at 50 uM incubated for 24 hrs by Annexin V/PI staining based flow cytometry analysis (reference value: 90.8%). Type of experiment: functional. The settings on record: read-out: Activity.
Experiment [20] in a line: Induction of apoptosis in human P493-6 cells assessed as early apoptotic cells at 50 uM incubated for 24 hrs by Annexin V/PI staining based flow cytometry analysis (reference value: 2.52 %). Type of experiment: functional.
A short description of experiment [21]: Induction of apoptosis in human P493-6 cells assessed as late apoptotic cells at 50 uM incubated for 24 hrs by Annexin V/PI staining based flow cytometry analysis (reference value: 6.52 %). It is filed as functional.
In experiment [22] the test system is P493-6. Kind of experiment: Induction of apoptosis in human P493-6 cells assessed as effect on PARP level at 50 uM incubated for 24 hrs.
Experiment [23] concerns the target Myc proto-oncogene protein (Homo sapiens) (UniProt P01106). Kind of experiment: Binding affinity to MYC in human P493-6 cells assessed as thermal stabilization by measuring melting temperature at 25 uM measured for 2 hrs by CETSA analysis.

The source made the active and inactive calls. The rule behind the calls is not given here.

Consider `N#Cc1cc2c(-c3ccc(Cl)cc3)nn(-c3ccccc3)c2[nH]c1=O`, for which the IC50 with MCF7 came to 39.4 µM. Besides, the “Ratio IC50” value in [1] is 3.9. The result (in experiment [2]; in experiment [3]; in experiment [4]; in experiment [5]; in the experiment on P493-6 [8]; with MDA-MB-468 [9]) was Active. The outcome with MDA-MB-468 [10], in the experiment on MDA-MB-468 [11], with P493-6 [12], with P493-6 [13], in the experiment on P493-6 [14] and in the experiment on MDA-MB-468 [15] was Active. Also, the outcome in the experiment with MDA-MB-468 [16] and with P493-6 [22] was Active. Besides, the Activity result in the experiment on MDA-MB-468 [6] is “Dose-dependent-effect”; in the experiment on P493-6 [7] it was “Dose-dependent-effect”; in experiment [17], 11.3%; in experiment [18], 0.095%; in experiment [20], 5.11%; in experiment [21] it was 17.6%. For the same compound, the viability at 50 µM in experiment [19] was determined as 77.2%. Besides, the Tm in [23] came to 35 °C.

A word on the IC50: it is the concentration that gives 50% inhibition.

For the origin of these results see ChEMBL document CHEMBL6115033, “Discovery of a Pyrazolopyridinone-Based MYC Inhibitor That Selectively Engages Intracellular c-MYC and Disrupts MYC-MAX Heterodimerization” (J Med Chem, 2025).
